Reference: ChEMBL document CHEMBL3259608, “Synthesis of a terphenyl substituted 4-aza-2,3-didehydropodophyllotoxin analogues as inhibitors of tubulin polymerization and apoptosis inducers” (Bioorg Med Chem, 2014)
Active and inactive are the calls of the source. The calls are words filed in the database; no cut-off is given here.

Key:
HeLa = test: Anticancer activity against human HeLa cells after 48 hrs by MTT assay; type: functional, cell-based
In short: (§1)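 MTT assay: 1×10⁴ cells/well seeded in DMEM with 10% FBS, 24 h at 37°C in CO₂ before dosing. Compounds diluted in medium, vehicle control included, 48 h exposure. MTT (5 mg/mL stock) added for 4 h, formazan dissolved in DMSO, absorbance read at 540 nm. IC50 averaged from three individual experiments.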

ACHN = test: Anticancer activity against human ACHN cells after 48 hrs by MTT assay; type: functional, cell-based; in short: as §1
A549 [1] = test: Anticancer activity against human A549 cells after 48 hrs by MTT assay; type: functional, cell-based; settings: A549, 48 h; in short: as §1
DU-145 = test: Anticancer activity against human DU145 cells after 48 hrs by MTT assay; type: functional, cell-based; settings: DU-145, 48 h; in short: as §1
HT-29 = test: Anticancer activity against human HT-29 cells after 48 hrs by MTT assay; type: functional, cell-based; settings: HT-29, 48 h; in short: as §1
A549 [2] = test: Cell cycle arrest in human A549 cells assessed as accumulation at G2/M phase at 1 uM after 48 hrs by propidium iodide staining-based flow cytometric analysis (reference value: 11.73%); type: functional
A549 [3] = test: Cell cycle arrest in human A549 cells assessed as accumulation at G0/G1 phase at 0.5 uM after 48 hrs by propidium iodide staining-based flow cytometric analysis (reference value: 78.23%); type: functional
Tubulin (Homo sapiens) [4] = biological target: T1, Tubulin (Homo sapiens) (UniProt P68371+Q9H4B7+P0DPH7+P68366+Q13509+Q71U36+P04350+Q3ZCM7+P07437+P68363+Q9BQE3+Q6PEY2+Q13885+Q9BVA1+Q9BUF5); test: Inhibition of alpha-tubulin polymerization in human A549 cells at 1 uM after 48 hrs by immunohistochemical analysis; type: cell-based
In short: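 A549 cells on coverslips treated 48 h at 1 µM. Fixed in 4% paraformaldehyde for 20 min, permeabilised with 0.2% Triton X-100 for 5 min, then methanol overnight. Blocked in 1% BSA, anti-α-tubulin (1:1000) 2 h at room temperature, FITC anti-mouse secondary 1 h. Microtubule network integrity examined by fluorescence microscopy.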

A549 [5] = test: Cell cycle arrest in human A549 cells assessed as accumulation at sub-G1 phase at 0.5 uM after 48 hrs by propidium iodide staining-based flow cytometric analysis (reference value: 6.47%); type: functional
A549 [6] = test: Induction of apoptosis in human A549 cells assessed as DNA fragmentation at 1 uM after 48 hrs by agarose gel electrophoresis; type: functional, cell-based
In short: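 After 24 h settling, 1×10⁶ A549 cells/well treated 48 h at 1 µM. Pellet washed in PBS and lysed. Supernatant given SDS and RNase A for 2 h at 56°C, then proteinase K for 2 h at 37°C. DNA precipitated with ammonium acetate and cold ethanol at -80°C, washed in 80% ethanol, dissolved in TE. Laddering on 2% agarose gel.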

A549 [7] = test: Cell cycle arrest in human A549 cells assessed as accumulation at sub-G1 phase at 1 uM after 48 hrs by propidium iodide staining-based flow cytometric analysis (reference value: 6.47%); type: functional
A549 [8] = test: Induction of apoptosis in human A549 cells assessed as nuclear condensation at 1 uM after 48 hrs by Hoechst staining-based fluorescence microscopic analysis; type: functional, cell-based
In short: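 10,000 A549 cells on coverslips, 24 h, then fresh medium with compound at 1 µM for 48 h. Vehicle control 0.001% DMSO. Hoechst 33258 added with 4% paraformaldehyde for 30 min at 37°C. Random fields imaged by fluorescence microscopy and scored qualitatively for chromatin condensation and nuclear fragmentation.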

A549 [9] = test: Cell cycle arrest in human A549 cells assessed as accumulation at S phase at 0.5 uM after 48 hrs by propidium iodide staining-based flow cytometric analysis (reference value: 3.57%); type: functional
A549 [10] = test: Cell cycle arrest in human A549 cells assessed as accumulation at G0/G1 phase at 1 uM after 48 hrs by propidium iodide staining-based flow cytometric analysis (reference value: 78.23%); type: functional
Tubulin = test: Inhibition of tubulin (unknown origin) polymerization measured for 1 hr by fluorescence assay; type: protein-complex assay, Homo sapiens
A549 [11] = test: Induction of apoptosis in human A549 cells assessed as caspase-3 activation at 1 to 2 uM after 48 hrs by ELISA relative to control; type: functional
In short: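 Colorimetric caspase-3 kit used. A549 cells treated 48 h at 1 and 2 µM, pelleted, washed in PBS, lysed 15 min, spun 15 min. Supernatant assayed by ELISA-based readout, fold change versus untreated control. Mean of two experiments, each in triplicate.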

A549 [12] = test: Cell cycle arrest in human A549 cells assessed as accumulation at G2/M phase at 0.5 uM after 48 hrs by propidium iodide staining-based flow cytometric analysis (reference value: 11.73%); type: functional
Tubulin (Homo sapiens) [13] = biological target: T1, Tubulin (Homo sapiens); test: Inhibition of tubulin (unknown origin) polymerization at 3 uM measured for 1 hr by fluorescence assay relative to control; type: protein-complex assay
In short: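 Tubulin polymerization kit, fluorescence-reporter based. Reaction in PEM buffer with GTP, with or without compound at 3 µM final. Reporter incorporation followed as fluorescence increase (excitation 360 nm, emission 420 nm) for 1 h at 37°C. Mean of two experiments, each in triplicate.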

A549 [14] = test: Cell cycle arrest in human A549 cells assessed as accumulation at S phase at 1 uM after 48 hrs by propidium iodide staining-based flow cytometric analysis (reference value: 3.57%); type: functional

Structure (SMILES) | IC50 (HeLa) | IC50 (ACHN) | IC50 (A549 [1]) | IC50 (DU-145) | IC50 (HT-29) | also measured
O=C1OCC2=C1C(c1ccc(-c3ccc(-c4ccc(F)cc4)cc3)cc1)c1cc3[nH]ccc3cc1N2 (configuration not stated) | 9.54 µM | 5.75 µM | 4.36 µM | 7.24 µM | 8.91 µM | 
O=C1OCC2=C1C(c1ccc(-c3ccc(-c4cc(F)cc(Cl)c4)cc3)cc1)c1cc3[nH]ccc3cc1N2 (configuration not stated) | 3.16 µM | 2.95 µM | 2.55 µM | 4.78 µM | 8.7 µM | 
O=C1OCC2=C1C(c1ccc(-c3ccc(-c4cc(F)c(F)c(F)c4)cc3)cc1)c1cc3[nH]ccc3cc1N2 (configuration not stated) | 10.5 µM | 6.45 µM | 5.49 µM | 13.2 µM | 6.6 µM | 
O=C1OCC2=C1C(c1ccc(-c3ccc(-c4cc(F)cc(F)c4)cc3)cc1)c1c(ccc3cn[nH]c13)N2 (configuration not stated) | 1.23 µM | 0.95 µM | 0.91 µM | 1.28 µM | 1.02 µM | Activity (A549 [2]): 52.34%; Activity (A549 [3]): 69.78%; inhibition (Tubulin (Homo sapiens) [4]): Active; Activity (A549 [5]): 1.27%; Activity (A549 [6]): Active; Activity (A549 [7]): 1.22%; Activity (A549 [8]): Active; Activity (A549 [9]): 4.39%; Activity (A549 [10]): 41.23%; IC50 (Tubulin): 2.74 µM; fold change (FC) (A549 [11]): 3; Activity (A549 [12]): 24.56%; inhibition (Tubulin (Homo sapiens) [13]): 51.3%; Activity (A549 [14]): 5.21%
O=C1OCC2=C1C(c1ccc(-c3ccc(-c4cc(F)c(F)c(F)c4)cc3)cc1)c1c(-c3ccccc3)n[nH]c1N2 (configuration not stated) | 7.07 µM | 7.52 µM | 4.36 µM | 6.5 µM | 6.45 µM | 
O=C1OCC2=C1C(c1ccc(-c3ccc(-c4cc(F)cc(F)c4)cc3)cc1)c1cc3[nH]ccc3cc1N2 (configuration not stated) | 8.51 µM | 5.75 µM | 5.49 µM | 8.7 µM | 6.45 µM | 
O=C1OCC2=C1C(c1ccc(-c3ccc(-c4ccc(C(F)(F)F)cc4)cc3)cc1)c1cc3[nH]ccc3cc1N2 (configuration not stated) | 16.6 µM | 7.58 µM | 10 µM | 12.6 µM | 7.41 µM | 
O=C1OCC2=C1C(c1ccc(-c3ccc(-c4cc(F)c(F)c(F)c4)cc3)cc1)c1c(ccc3cn[nH]c13)N2 (configuration not stated) | 5.49 µM | 7.41 µM | 3.98 µM | 6.91 µM | 8.91 µM | 
O=C1OCC2=C1C(c1ccc(-c3ccc(-c4ccc(F)cc4)cc3)cc1)c1c(ccc3cn[nH]c13)N2 (configuration not stated) | 1.94 µM | 1.47 µM | 0.95 µM | 1.44 µM | 1.69 µM | 
O=C1OCC2=C1C(c1ccc(-c3ccc(-c4ccc(OC(F)(F)F)cc4)cc3)cc1)c1c(-c3ccccc3)n[nH]c1N2 (configuration not stated) | 2.23 µM | 4.07 µM | 0.98 µM | 1.12 µM | 1.77 µM | 
O=C1OCC2=C1C(c1ccc(-c3ccc(-c4ccc(C(F)(F)F)cc4)cc3)cc1)c1c(-c3ccccc3)n[nH]c1N2 (configuration not stated) | 6.16 µM | 5.24 µM | 5.75 µM | 6.45 µM | 8.51 µM | 
O=C1OCC2=C1C(c1ccc(-c3ccc(-c4ccc(F)cc4)cc3)cc1)c1c(-c3ccccc3)n[nH]c1N2 (configuration not stated) | 3.8 µM | 2.18 µM | 1.47 µM | 4.16 µM | 3.31 µM | 
COc1cc([C@@H]2c3cc4c(cc3[C@@H](O[C@@H]3O[C@@H]5CO[C@@H](C)O[C@H]5[C@H](O)[C@H]3O)[C@H]3COC(=O)[C@H]23)OCO4)cc(OC)c1O [ETOPOSIDE] | 2.75 µM | 2.04 µM | 2.45 µM | 3.17 µM | 1.47 µM | Activity (A549 [2]): 46.14%; Activity (A549 [3]): 70.74%; Activity (A549 [5]): 4.93%; Activity (A549 [7]): 4.01%; Activity (A549 [9]): 4.24%; Activity (A549 [10]): 46.09%; Activity (A549 [12]): 20.09%; Activity (A549 [14]): 3.76%
COc1cc([C@@H]2c3cc4c(cc3[C@H](O)[C@H]3COC(=O)[C@H]23)OCO4)cc(OC)c1OC [PODOFILOX] |  | 1.93 µM | 3.09 µM | 3.21 µM | 2.29 µM | inhibition (Tubulin (Homo sapiens) [13]): 52%
O=C1OCC2=C1C(c1ccc(-c3ccc(-c4cc(F)cc(Cl)c4)cc3)cc1)c1c(-c3ccccc3)n[nH]c1N2 (configuration not stated) | 6.02 µM | 3.16 µM | 2.88 µM | 5.75 µM | 6.3 µM | 
O=C1OCC2=C1C(c1ccc(-c3ccc(-c4ccc(C(F)(F)F)cc4)cc3)cc1)c1c(ccc3cn[nH]c13)N2 (configuration not stated) | 7.09 µM | 2.75 µM | 1.16 µM | 4.89 µM | 2.39 µM | 
O=C1OCC2=C1C(c1ccc(-c3ccc(-c4cc(F)cc(Cl)c4)cc3)cc1)c1c(ccc3cn[nH]c13)N2 (configuration not stated) | 7.53 µM | 9.33 µM | 7.41 µM | 12.6 µM | 9.42 µM | 
O=C1OCC2=C1C(c1ccc(-c3ccc(-c4ccc(OC(F)(F)F)cc4)cc3)cc1)c1cc3[nH]ccc3cc1N2 (configuration not stated) | 7.41 µM | 5.37 µM | 5.12 µM | 6.02 µM | 9.33 µM | 
O=C1OCC2=C1C(c1ccc(-c3ccc(-c4cc(F)cc(F)c4)cc3)cc1)c1c(-c3ccccc3)n[nH]c1N2 (configuration not stated) | 8.12 µM | 14.1 µM | 6.72 µM | 10 µM | 5.83 µM | 
